# Bioassay records from PubChem BioAssay.
# GPR7 antag: GPR7 receptor antagonists, primary screen, cell-based, fluorescence, single concentration | Neuropeptides B/W receptor type 1 (Homo sapiens), P48145 | GPR7-expressing cells, fluorescence antagonist assay | inhibition, % at 4.4 µM | 1.1% of 290,000 active | AID 1861, 2009; in the data active = inhibition above about 16%, passing the limit was not always enough;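 note: cells stimulated with the agonist NPW; 0% = agonist with vehicle and 100% = vehicle without agonist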
# Target sequence (P48145 whole entry, looked up): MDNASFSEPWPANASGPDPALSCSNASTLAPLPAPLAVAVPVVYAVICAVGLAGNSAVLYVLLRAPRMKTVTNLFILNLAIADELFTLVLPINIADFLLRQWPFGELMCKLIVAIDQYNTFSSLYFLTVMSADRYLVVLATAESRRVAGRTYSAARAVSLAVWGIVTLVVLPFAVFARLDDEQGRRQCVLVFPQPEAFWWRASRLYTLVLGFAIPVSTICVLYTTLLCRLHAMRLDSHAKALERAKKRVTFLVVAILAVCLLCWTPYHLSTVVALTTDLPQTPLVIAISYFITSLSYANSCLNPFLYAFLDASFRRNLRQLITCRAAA
# CHO parental Ca: ATP-evoked calcium signal inhibitors, parental CHO, primary screen, counter-screen for OX1R antagonist project, cell-based, fluorescence, Fluo-8 calcium dye. parental CHO-K1, ATP-induced calcium, Fluo-8 fluorescence. inhibition, % at 5.6 µM. 0.63% of 330,000 active. AID 463079, 2010;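 active = inhibition above that plate's mean sample inhibition plus 3 SD, cut at about 26% in these data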;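 note: 0% = ATP-challenged DMSO wells and 100% = DMSO wells without ATP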
#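 Assay system: untransfected parental CHO cell line. Also added: ATP agonist challenge. Dosing: one dose, 5.6 µM nominal. Measured by: Fluo-8 fluorescence. Read-out: % inhibition. Benchmarks: ATP wells versus no-ATP DMSO wells. Repeats: no replicates.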
# MPTP block: mitochondrial permeability transition pore inhibitors, primary screen, biochemical, isolated mouse mitochondria, absorbance; inhibition, % at 10 µM; Ca2+ swelling absorbance, 30 min; 1.4% of 360,000 active;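 active = inhibition of 50% or more, scaled per plate between neutral and stimulator controls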;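 note: 0% = DMSO wells given calcium and 100% = 1 mM EGTA wells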
# OX1R antag-1: antagonists of human orexin 1 receptor (OX1R); Orexin/Hypocretin receptor type 1 (Homo sapiens), O43613; OX1R-expressing cells, FRET antagonist read-out; inhibition, % at 6.6 µM; 1.8% of 330,000 active; AID 485270, 2010; in the data active = inhibition mostly above about 38%, no sharp cut-off; inactive = mostly below about 40%;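 note: 0% = agonist challenge alone and 100% = reference antagonist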
# OX1R antag-2: OX1R (HCRTR1) antagonists, primary screen, fluorescence, CHO/OX1R cells, Fluo-8 calcium, orexin A; Orexin/Hypocretin receptor type 1 (Homo sapiens), O43613; Fluo-8 calcium fluorescence; inhibition, % at 5 µM; 0.43% of 330,000 active;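 active = inhibition above its plate's threshold, mean inhibition of all tested compounds on the plate plus 3 SD, cut at about 37% in these data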;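 note: 0% = orexin A challenge wells and 100% = SB-334867-A antagonist wells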
# * = called active by the depositor; . = no result given. An excerpt weighted towards active compounds, which were near 3.8% of everything screened.
SMILES,GPR7 antag,CHO parental Ca,MPTP block,OX1R antag-1,OX1R antag-2
CCOC(=O)N1CCC(NC(=O)CCC(=O)N2CCOc3ccc(C)cc32)CC1,5,-16,-5,6,-23
CC(O)(c1ccccc1)c1ccc2ccccc2n1 (stereo not given),.,.,-3,.,.
CSc1ccc(S(=O)(=O)Nc2ccc(S(=O)(=O)Nc3ccc(C)cc3)cc2)cc1,-2,-10,1,0,0
NC(=O)CN1C(=O)C(O)(CC(=O)c2ccccc2O)c2ccccc21 (stereo not given),-15,3,-1,56*,6
CCOc1ccc(N(CC(=O)Nc2cccc(Cl)c2)S(=O)(=O)c2c(C)noc2C)cc1,-6,40*,4,18,-5
CC(C)(C)NC(=O)NC(=O)C[n+]1ccc(Cc2ccc([N+](=O)[O-])cc2)cc1,-8,-7,0,25,-16
COc1ccc(NC(=O)CSc2nncn2C)c([N+](=O)[O-])c1,-3,-9,-3,38*,3
O=C(O)C(Cc1c[nH]c2ccccc12)NS(=O)(=O)c1cccc2nsnc12 (stereo not given),2,-6,2,61*,-6
CCN(CC)C(=O)C1CCCN(C(=O)c2cc(COc3ccc4ncccc4c3)on2)C1 (stereo not given),1,-11,4,7,-10
CN(C)S(=O)(=O)Oc1ccsc1C(=O)Nc1cccc(Cl)c1,-4,-4,0,3,-1
CN1CCN(c2ccc([N+](=O)[O-])cc2/C=N/NC(=O)c2cccc([N+](=O)[O-])c2)CC1,-3,-16,.,66*,-29
Cc1ccc(C(=O)Nc2ccc3c(c2)C(=O)N(CC2CCCO2)C3=O)cc1 (stereo not given),-3,-10,2,10,9
Cc1cc(=O)n2[nH]c(N)c(N=Nc3ccccc3)c2n1,-2,-2,1,20,-9
CCOC(=O)c1snc2c(=O)[nH]cnc12,-8,4,0,42*,-1
COc1ccc(NC(=O)Nc2cccc3[nH]c([C@@H]4O[C@H](CO)[C@@H](O)[C@H](O)[C@H]4O)nc23)cc1OC1CCCC1,.,.,0,.,.
C=CCn1c(Cc2ccccc2)nc2c(cnn2-c2ccccc2)c1=O,-2,39*,1,13,6
COc1ccccc1CNC(=O)CN(c1ccc(C)cc1)S(=O)(=O)c1c(C)noc1C,-12,-27,-2,71*,5
COC(=O)/C(=C\c1ccc([N+](=O)[O-])o1)NC(=O)c1ccccc1,5,2,2,69*,-4
COC(=O)N/N=C/c1ccc([N+](=O)[O-])o1,-19,-7,-3,56*,-13
CC1C(=O)N(Cc2ccccc2F)c2ccccc2N1C(=O)c1c(F)cccc1F (stereo not given),29,62*,-1,15,27
COc1ccc(OCC(=O)NCCNC(=O)c2cccnc2)cc1,-6,4,1,7,-4
O=c1[nH]c2cc([N+](=O)[O-])c([N+](=O)[O-])cc2[nH]c1=O,-9,1,0,56*,0
Cc1cc(S(=O)(=O)NCc2ccccc2)ccc1OCC(=O)Nc1cccc([N+](=O)[O-])c1,5,49*,25,84*,53*
COc1cc(C(=S)N2CCOCC2)ccc1OC(=O)c1cc(OC)c(OC)c(OC)c1,-4,-15,-1,14,-40
C/C(=N\NC(=O)c1cc(Br)ccc1O)c1cccc(NC(=O)c2ccccc2F)c1,-19,-8,7,59*,-15
SMILES,GPR7 antag,CHO parental Ca,MPTP block,OX1R antag-1,OX1R antag-2
CCCN1C(=O)c2cccc3c(N4CCCCC4)ccc(c23)C1=O,11,-5,2,7,4
CSc1nnc(N2C(=O)C(O)=C(C(=O)c3ccco3)C2c2cccc(Cl)c2)s1 (stereo not given),4,33*,-1,3,49*
Cc1ccc(C)c(NS(=O)(=O)c2c(C)ccc3nsnc23)c1,-20,-14,1,28,-11
O=C(N/N=C/c1cc2c(cc1Br)OCO2)c1ccccn1,-3,-30,1,2,-26
COc1ccccc1C(=O)Nc1nnc(-c2ccccc2)s1,-7,-22,1,51*,-20
Cn1c(=O)c2c(ncn2CC(=O)Nc2nc(-c3ccc(F)c(F)c3)cs2)n(C)c1=O,-5,99*,3,12,-13
O=C(Nc1ccc(Cl)cn1)c1ccc2nccnc2c1,-7,-4,0,44,-18
Oc1ccc(N=Nc2ccc3ccccc3c2)cc1,-3,43*,5,-1,5
COc1ccc2c(c1O)C(=O)c1ccccc1C2=O,-14,-3,.,9,-2
COc1ccc(C(=O)Nc2cccnc2Cl)cc1OC,-14,-5,0,14,-7
COc1ccc(CC(=O)NC(C)c2ccc3ccccc3c2)cc1 (stereo not given),-2,-14,0,25,-19
COc1ccc2nc(N3CCC(C)CC3)c(C#N)cc2c1,-8,-16,1,58*,-21
COCCNC(=O)C(c1ccc(O)cc1)N(Cc1ccco1)C(=O)CCC(=O)Nc1ccccn1 (stereo not given),-3,-4,-1,24,-10
O=C(c1ccccc1)c1ccc(OCCCCN2CCCCC2)cc1,6,-20,0,22,-20
CCc1sc(C(=O)NCCCN2CCCC2=O)cc1Br,-5,-14,2,10,-21
Cc1ccc(C(=O)NNC(=O)c2ccco2)cc1,13,-5,-2,3,-6
Nc1cc(S(=O)(=O)Nc2ccccc2Cl)ccc1N1CCOCC1,-5,9,28,23,-2
CC(C)(C)n1cn[nH]c1=S,-2,-2,0,9,-18
O=C1N=c2ccccc2=C1c1sc(=S)n(CC2CCCO2)c1O (stereo not given),-3,-10,0,11,-24
CC(=O)N1Cc2cc(C(=O)NCC(F)(F)F)nc(-c3cccc(-c4cc5ccccc5o4)c3)c2[C@@H]1CCO,.,.,-2,.,.
O=C(OCC(=O)c1c[nH]c2ccccc12)c1ccc([N+](=O)[O-])s1,-2,-2,0,51*,2
Cc1cc(Cl)cc(C)c1OCC(=O)N1CCN(c2ncccn2)CC1,.,-17,-1,-1,9
Cc1ccc2c(c1)N(C(=O)CCC(=O)NC1CCC(C)CC1)CCO2 (stereo not given),-7,-8,-1,43*,-22
Cc1cc2oc(=O)cc(CN3CCN(Cc4ccc5c(c4)OCO5)CC3)c2cc1C,-15,100*,-1,19,-28
O=C(COC(=O)Cc1ccccc1[N+](=O)[O-])NNC(=O)c1ccc([N+](=O)[O-])cc1,.,-5,0,36*,-13
O=[N+]([O-])c1cc(C(F)(F)F)cc([N+](=O)[O-])c1N1CCCNCC1,-6,-9,0,14,-2
COC(=O)c1cc(C)sc1NC(=O)CN1CCN(C(=O)c2ccco2)CC1,-2,-6,0,17,-7
Cc1nn(-c2ccccc2)c2sc(-c3n[nH]c(=S)o3)cc12,2,-14,12,41*,5
